In ChEMBL document CHEMBL1139875, “Discovery of 4-aminobutyric acid derivatives possessing anticonvulsant and antinociceptive activities: a hybrid pharmacophore approach” (2007):
Calls of active or inactive are those of the source. The rule behind the calls is not given here.

Columns and labels:
Rattus norvegicus [1] = assay: Antihyperalgesic effects in Sprague-Dawley rat SNL model assessed as duration of paw withdrawal at 100 mg/kg, ip after 1 hr, ip; format: functional; conditions: route intraperitoneal
Summary of the method: (§1)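 L5 SNL rats (n = 4), dosed 100 mg/kg i.p. (vehicle 30% v/v PEG 400 in water). Pin-prick to midplantar ipsilateral left hindpaw; withdrawal duration, mean of three responses; ≥2 s defined abnormal. Mean ± SEM; one-way ANOVA with Bonferroni versus predrug.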

Rattus norvegicus [2] = assay: Antihyperalgesic effects in Sprague-Dawley rat SNL model assessed as duration of paw withdrawal at 100 mg/kg, ip after 2.5 hrs, ip; format: functional; conditions: route intraperitoneal; summary of the method: as §1
Rattus norvegicus [3] = assay: Effect on spontaneous pain in Sprague-Dawley rat CCI model assessed as duration of paw withdrawal at 100 mg/kg, ip after 0.5 hr; format: functional; conditions: route intraperitoneal
Summary of the method: (§2)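 CCI rats (n = 4) dosed 100 mg/kg i.p. (vehicle 30% v/v PEG 400 in water). After 10 min acclimatization in a cage 5 cm above ground, cumulative time the ipsilateral paw was held off the floor over 5 min recorded, excluding locomotion lifts. Mean ± SEM; ANOVA/Bonferroni versus predrug.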

Rattus norvegicus [4] = organism: Rattus norvegicus; assay: Anti-dynamic allodynic effect in Sprague-Dawley rat CCI model assessed as latency to paw withdrawal after 2 hr; format: functional
Summary of the method: (§3)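 Rats with sciatic nerve chronic constriction injury (pentobarbital 65 mg/kg i.p. anaesthesia), baseline and day 9 testing, then drug per randomization table. After 10 min acclimatization, affected plantar surface stroked mildly with a cotton-bud; paw lift recorded. n = 4; retested 0.5-2.5 h post-dose.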

Rattus norvegicus [5] = assay: Effect on spontaneous pain in Sprague-Dawley rat CCI model assessed as duration of paw withdrawal at 100 mg/kg, ip after 1 hr; format: functional; conditions: route intraperitoneal; summary of the method: as §2
Rattus norvegicus [6] = assay: Antihyperalgesic effects in Sprague-Dawley rat CCI model assessed as duration of paw withdrawal at 100 mg/kg, ip after 0.5 hr; format: functional; conditions: route intraperitoneal
Rattus norvegicus [7] = assay: Anti-cold allodynia effect in Sprague-Dawley rat SNL model assessed as duration of paw withdrawal 100 mg/kg, ip after 1 hrs; format: functional; conditions: route intraperitoneal
Summary of the method: (§4)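 Left L5 spinal nerve ligation under pentobarbital (65 mg/kg i.p.). Allodynic rats dosed i.p. 100 mg/kg, vehicle 30% v/v PEG 400 in water. Acetone (100-200 µL) misted onto midplantar affected paw after 10 min acclimatization; paw withdrawal duration, mean of three samples at least 3 min apart; n = 4 rats.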

Rattus norvegicus [8] = assay: Antihyperalgesic effects in Sprague-Dawley rat SNL model assessed as duration of paw withdrawal at 100 mg/kg, ip after 1.5 hrs, ip; format: functional; conditions: route intraperitoneal; summary of the method: as §1
Rattus norvegicus [9] = assay: Antihyperalgesic effects in Sprague-Dawley rat CCI model assessed as duration of paw withdrawal at 100 mg/kg, ip after 2.5 hrs; format: functional; conditions: route intraperitoneal
Mus musculus [10] = assay: Anticonvulsant activity in Swiss Albino mouse at 300 mg/kg, ip after 0.5 hr by MES test; format: functional, organism-based; parameters: dose 300 mg/kg
Summary of the method: (§5)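 Mice (Swiss, 20-25 g) given i.p. doses of 30, 100 and 300 mg/kg under ADD program protocols, three per group, examined at 0.5 and 4 h in MES, scPTZ, scSTY or scPIC seizure tests. Value is the minimum dose protecting half or more of the mice.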

Rattus norvegicus [11] = assay: Antihyperalgesic effects in Sprague-Dawley rat SNL model assessed as duration of paw withdrawal at 100 mg/kg, ip after 0.5 hr, ip; format: functional; conditions: route intraperitoneal; summary of the method: as §1
Rattus norvegicus [12] = organism: Rattus norvegicus; assay: Anti-dynamic allodynic effect in Sprague-Dawley rat CCI model assessed as latency to paw withdrawal after 1.5 hr; format: functional; summary of the method: as §3
Rattus norvegicus [13] = assay: Anti-cold allodynia effect in Sprague-Dawley rat SNL model assessed as duration of paw withdrawal 100 mg/kg, ip after 2.5 hrs; format: functional; conditions: route intraperitoneal; summary of the method: as §4
Rattus norvegicus [14] = assay: Antihyperalgesic effects in Sprague-Dawley rat CCI model assessed as duration of paw withdrawal at 100 mg/kg, ip after 1 hr; format: functional; conditions: route intraperitoneal
Rattus norvegicus [15] = assay: Effect on spontaneous pain in Sprague-Dawley rat CCI model assessed as duration of paw withdrawal at 100 mg/kg, ip after 1.5 hrs; format: functional; conditions: route intraperitoneal
Summary of the method: (§6)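 Unilateral CCI of sciatic nerve (Bennett and Xie) in Sprague-Dawley rats under i.p. pentobarbital sodium (65 mg/kg). Spontaneous pain is scored over 5 min after 10 min acclimatization, as cumulative time the ipsilateral paw is held off the floor. Paw lifts from locomotion or repositioning are excluded. Drug is given at 100 mg/kg i.p. with 30% v/v PEG 400 vehicle. Mean ± SEM, n = 4, compared with predrug by ANOVA/Bonferroni.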

Rattus norvegicus [16] = organism: Rattus norvegicus; assay: Anti-dynamic allodynic effect in Sprague-Dawley rat CCI model assessed as latency to paw withdrawal after 0.5 hr; format: functional; summary of the method: as §3
Rattus norvegicus [17] = assay: Antihyperalgesic effects in Sprague-Dawley rat CCI model assessed as duration of paw withdrawal at 100 mg/kg, ip after 2 hrs; format: functional; conditions: route intraperitoneal
Rattus norvegicus [18] = assay: Effect on spontaneous pain in Sprague-Dawley rat CCI model assessed as duration of paw withdrawal at 100 mg/kg, ip after 2.5 hrs; format: functional; conditions: route intraperitoneal; summary of the method: as §6
Mus musculus [19] = assay: Anticonvulsant activity in Swiss Albino mouse at 300 mg/kg, ip after 4 hrs by MES test; format: functional, organism-based; parameters: dose 300 mg/kg; summary of the method: as §5
Rattus norvegicus [20] = organism: Rattus norvegicus; assay: Anti-dynamic allodynic effect in Sprague-Dawley rat CCI model assessed as latency to paw withdrawal after 1 hr; format: functional; summary of the method: as §3
Rattus norvegicus [21] = assay: Antihyperalgesic effects in Sprague-Dawley rat CCI model assessed as duration of paw withdrawal at 100 mg/kg, ip after 1.5 hrs; format: functional; conditions: route intraperitoneal
Rattus norvegicus [22] = assay: Anti-cold allodynia effect in Sprague-Dawley rat SNL model assessed as duration of paw withdrawal 100 mg/kg, ip after 1.5 hrs; format: functional; conditions: route intraperitoneal; summary of the method: as §4
Rattus norvegicus [23] = assay: Effect on spontaneous pain in Sprague-Dawley rat CCI model assessed as duration of paw withdrawal at 100 mg/kg, ip after 2 hrs; format: functional; conditions: route intraperitoneal; summary of the method: as §6
Rattus norvegicus [24] = organism: Rattus norvegicus; assay: Anti-dynamic allodynic effect in Sprague-Dawley rat CCI model assessed as latency to paw withdrawal after 2.5 hr; format: functional; summary of the method: as §3
Rattus norvegicus [25] = assay: Anti-dynamic allodynia effect in Sprague-Dawley rat SNL model assessed as latency to paw withdrawal 100 mg/kg, ip after 2.5 hrs; format: functional; conditions: route intraperitoneal
Summary of the method: (§7)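 Left L5 spinal nerve ligation rats, tested preoperatively and 9 days postoperatively, then given 100 mg/kg i.p. (vehicle 30% v/v PEG 400 in water). After 10 min acclimatization, plantar surface of affected paw stroked mildly with a cotton-bud; paw lift response recorded. n = 4; retested 0.5-2.5 h post-dose.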

Rattus norvegicus [26] = assay: Anti-cold allodynia effect in Sprague-Dawley rat CCI model assessed as duration of paw withdrawal at 100 mg/kg, ip after 0.5 hr; format: functional; conditions: route intraperitoneal
Summary of the method: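 CCI by sciatic nerve ligation under pentobarbital (65 mg/kg i.p.). Rats tested at baseline and 9 days post-surgery; those with allodynia dosed i.p. 100 mg/kg, vehicle 30% v/v PEG 400 in water. Acetone (100-200 µL) misted on midplantar affected paw; withdrawal duration recorded, three samples averaged, at least 3 min apart; n = 4.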

Rattus norvegicus [27] = assay: Anti-dynamic allodynia effect in Sprague-Dawley rat SNL model assessed as latency to paw withdrawal 100 mg/kg, ip after 1.5 hrs; format: functional; conditions: route intraperitoneal; summary of the method: as §7

Compound | Activity (Rattus norvegicus [1]) [s] | Activity (Rattus norvegicus [2]) [s] | Activity (Rattus norvegicus [3]) [s] | Activity (Rattus norvegicus [4]) [s] | Activity (Rattus norvegicus [5]) [s] | Activity (Rattus norvegicus [6]) [s] | Activity (Rattus norvegicus [7]) [s] | Activity (Rattus norvegicus [8]) [s] | Activity (Rattus norvegicus [9]) [s] | Activity (Rattus norvegicus [11]) [s] | Activity (Rattus norvegicus [12]) [s] | Activity (Rattus norvegicus [14]) [s] | Activity (Rattus norvegicus [15]) [s] | Activity (Rattus norvegicus [16]) [s] | Activity (Rattus norvegicus [17]) [s] | Activity (Rattus norvegicus [18]) [s] | Activity (Rattus norvegicus [20]) [s] | Activity (Rattus norvegicus [21]) [s] | Activity (Rattus norvegicus [23]) [s] | Activity (Rattus norvegicus [24]) [s] | also measured
O=C(O)CCCNC(=O)N/N=C1\C(=O)Nc2ccccc21 | 9.6 | 18.7 | 38.6 | 8.4 | 34.9 | 10.8 | 16.3 | 45.7 | 27.8 | 4.7 | 15.5 | 4.9 | 21.6 | 14.5 | 5 | 20.2 | 12.4 | 8.8 | 20.6 | 0.8 | Activity (Mus musculus [10]): Active; Activity (Rattus norvegicus [13]): 41.2 s; Activity (Mus musculus [19]): Active; Activity (Rattus norvegicus [22]): 22.6 s
O=C(O)CCCNC(=O)N/N=C/c1ccccc1O | 17.3 | 17.3 | 10.5 | 14.6 | 19.3 | 7.5 | 27.3 | 10.6 | 7.3 | 17.6 | 11.1 | 7.7 | 23.7 | 13.6 | 4.1 | 7.3 | 13.5 | 4.4 | 11.2 | 13.1 | Activity (Rattus norvegicus [25]): 11.32 s; Activity (Mus musculus [10]): inactive; Activity (Rattus norvegicus [13]): 28.5 s; Activity (Rattus norvegicus [26]): 31.3 s; Activity (Rattus norvegicus [27]): 11.5 s; Activity (Mus musculus [19]): inactive; Activity (Rattus norvegicus [22]): 26 s
Nc1nnc(-c2cccc(Cl)c2Cl)c(N)n1 [LAMOTRIGINE] | 8.2 | 17.3 | 69.2 | 0.9 | 79 | 36.2 | 9.2 | 10.1 | 29.8 | 22.5 | 0.9 | 36.7 | 76.9 | 5.7 | 33.7 | 67.8 | 1.3 | 35.7 | 71.2 | 1 | Activity (Rattus norvegicus [25]): 0.64 s; Activity (Rattus norvegicus [13]): 18.4 s; Activity (Rattus norvegicus [26]): 53.7 s; Activity (Rattus norvegicus [27]): 1.9 s; Activity (Rattus norvegicus [22]): 21.8 s
NCC1(CC(=O)O)CCCCC1 [GABAPENTIN] | 10.2 | 8.8 | 62.2 | 5.9 | 15.5 | 36.8 | 9 | 10 | 8.4 | 20.1 | 5.5 | 12.3 | 13.1 | 1.6 | 9.2 | 18.1 | 4.6 | 10.7 | 11 | 6.6 | Activity (Rattus norvegicus [25]): 6.53 s; Activity (Rattus norvegicus [13]): 6.9 s; Activity (Rattus norvegicus [26]): 26.8 s; Activity (Rattus norvegicus [27]): 6 s; Activity (Rattus norvegicus [22]): 7.8 s
NC(=O)N1c2ccccc2C=Cc2ccccc21 [CARBAMAZEPINE] | 5.2 | 5.8 | 24.6 | 3.4 | 17.8 | 13.3 | 11.8 | 6.6 | 24 | 11.1 | 4.9 | 15.7 | 32.8 | 2.7 | 21.7 | 76.9 | 3.7 | 22.9 | 67.4 | 3.8 | Activity (Rattus norvegicus [25]): 1.65 s; Activity (Rattus norvegicus [13]): 20.6 s; Activity (Rattus norvegicus [26]): 12.8 s; Activity (Rattus norvegicus [27]): 2.9 s; Activity (Rattus norvegicus [22]): 7.9 s
CN(C)c1ccc(/C=N/NC(=O)NCCCC(=O)O)cc1 | 5.8 | 5.8 | 47.2 | 8.2 | 48.8 | 17.4 | – | 5.5 | 4.8 | 4.7 | 10.3 | 13.1 | 38.2 | 10.9 | 5.8 | 5.2 | 10.9 | 9.7 | 11.9 | 8.4 | Activity (Rattus norvegicus [25]): 1.82 s; Activity (Mus musculus [10]): inactive; Activity (Rattus norvegicus [26]): 28.1 s; Activity (Rattus norvegicus [27]): 7.3 s; Activity (Mus musculus [19]): inactive
